Data: ChEMBL document CHEMBL4334452, “Monosaccharide Analogues of Anticancer Peptide R-Lycosin-I: Role of Monosaccharide Conjugation in Complexation and the Potential of Lung Cancer Targeting and Therapy” (J Med Chem, 2019)
Active and inactive are the calls of the source. The calls are words filed in the database; no cut-off is given here. *1 amine or outer side, *2 acyl side, *3 side chain or, on linkers, in order; H or OH if unused. Where a SMILES comes first, the peptide text is derived from it. The star is where a group is joined. NH(CH2)3O(βDGlc) = OC[C@H]1O[C@@H](OCCCN*)[C@H](O)[C@@H](O)[C@@H]1O; Glutaryl = O=C(CCCC(=O)[*:2])[*:1]

Key:
[1] = biological target: T1, Solute carrier family 2, facilitated glucose transporter member 1 (Homo sapiens) (UniProt P11166); test: Binding affinity to GLUT1 in human A549 cells assessed as cytotoxicity by measuring reduction in cell viability at 40 umol/L measured up to 24 hrs in presence of 10% serum by CCK8 assay; format: cell-based
T1 sequence (whole entry): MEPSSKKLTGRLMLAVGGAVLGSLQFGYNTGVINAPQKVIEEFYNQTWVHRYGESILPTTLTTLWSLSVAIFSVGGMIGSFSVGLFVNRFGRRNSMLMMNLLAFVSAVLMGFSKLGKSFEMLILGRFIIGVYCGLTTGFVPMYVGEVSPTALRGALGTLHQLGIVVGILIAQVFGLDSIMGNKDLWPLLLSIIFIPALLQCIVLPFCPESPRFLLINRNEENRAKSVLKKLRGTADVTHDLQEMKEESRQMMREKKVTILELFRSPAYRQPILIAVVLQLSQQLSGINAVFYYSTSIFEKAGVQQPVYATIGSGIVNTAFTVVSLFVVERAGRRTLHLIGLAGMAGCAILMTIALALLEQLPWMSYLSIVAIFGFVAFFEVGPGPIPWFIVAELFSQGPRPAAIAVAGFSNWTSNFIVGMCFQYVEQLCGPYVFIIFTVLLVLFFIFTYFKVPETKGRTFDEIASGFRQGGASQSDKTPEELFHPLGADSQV

[2] = biological target: T1, Solute carrier family 2, facilitated glucose transporter member 1 (Homo sapiens); test: Binding affinity to GLUT1 in human A549 cells assessed as cytotoxicity by measuring reduction in cell viability at 12.5 uM measured after 2 hrs in absence of GLUT1 inhibitor STF-31 by CCK8 assay; format: cell-based
In short: (§1)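 A549 cells at 2×10^3/well, grown overnight, then preincubated 4 h in F12K/10% FBS with or without STF-31 (1 µM final). […] Incubated a further 2 h at 37 °C; viability by CCK-8.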

[3] = tested on: A549; test: Inhibition of colony formation in human A549 cells at 4 uM supplemented with fresh medium containing compounds every 7 days for 15 days by crystal violet staining based assay; format: functional, cell-based
In short: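 Cells seeded at 300 per plate in 6-well plates; after 36 h exposed to 4 μM peptide, re-added after 7 days. Incubated 15 days total at 37°C, 5% CO2, then colonies stained with 2% crystal violet and quantified; n=3.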

[4] = tested on: A549; test: Cytotoxicity against GLUT1 knockout out human A549 cells assessed as reduction in cell viability measured after 24 hrs by CCK8 assay; format: functional, cell-based; conditions: A549, 24 h
In short: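 A549 cells with GLUT1 knocked down by RNAi oligos, about 50% knockdown versus control oligos. Cells treated with a concentration series, read by 24-h serum-free CCK-8 viability, and an IC50 derived from the dose-response curve.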

[5] = tested on: A549; test: Potency index, ratio of compound effect to R-lycosin-I effect for antitumor activity against human A549 cells expressing luciferase gene xenografted in Balb/c nu/nu mouse at 3 mg/kg administered intratumorally; format: functional
[6] = tested on: HEK-293T; test: Cytotoxicity against HEK293T cells at 12.5 uM measured after 2 hrs by LDH release assay; format: cell-based; conditions: human
[7] = Drug uptake in GLUT1 knockout out human A549 cells at 12.5 uM measured after 2 hrs using FITC-labelled compound by fluorescence assay; format: ADME, cell-based; conditions: a549, 2 h
In short: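 FITC-labelled peptide at 12.5 µM for 2 h, given to A549 cells and to A549 GLUT1-RNAi knockdown cells. Total and fluorescent cells counted by automated cell counter; n=3.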

[8] = Stability of the compound in serum (unknown origin) measured up to 48 hrs; format: ADME, cell-free
[9] = Toxicity in Balb/c nu/nu mouse xenografted with human A549 cells expressing luciferase gene assessed as effect on kidney at 9 mg/kg, ip administered every 2 days for seven times measured on day 14 by H and E staining based assay; format: organism-based; conditions: in vivo, 48 h
In short: (§2)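 Male BALB/c nu/nu mice bearing subcutaneous A549-luciferase xenografts received 9 mg/kg peptide i.p. (200 µL) every other day for seven doses, with a PBS control group of five. Heart, liver and kidney were fixed in 10% paraformaldehyde, sectioned and stained with H&E for histology.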

[10] = Toxicity in Balb/c nu/nu mouse xenografted with human A549 cells expressing luciferase gene assessed as effect on liver at 9 mg/kg, ip administered every 2 days for seven times measured on day 14 by H and E staining based assay; format: organism-based; conditions: in vivo, 48 h; in short: as §2
[11] = biological target: T1, Solute carrier family 2, facilitated glucose transporter member 1 (Homo sapiens); test: Binding affinity to GLUT1 in human A549 cells assessed as cytotoxicity by measuring cell viability at 12.5 uM measured after 2 hrs in absence of GLUT1 inhibitor STF-31 by CCK8 assay relative to control; format: cell-based; in short: as §1
[12] = biological target: T1, Solute carrier family 2, facilitated glucose transporter member 1 (Homo sapiens); test: Binding affinity to GLUT1 in human A549 cells assessed as cytotoxicity by measuring reduction in cell viability at 40 umol/L measured up to 48 hrs in presence of 10% serum by CCK8 assay relative to control; format: cell-based
[13] = Toxicity in Balb/c nu/nu mouse xenografted with human A549 cells expressing luciferase gene assessed as effect on heart at 9 mg/kg, ip administered every 2 days for seven times measured on day 14 by H and E staining based assay; format: organism-based; conditions: in vivo, 48 h; in short: as §2
[14] = tested on: A549; test: Antitumor activity against human A549 cells expressing luciferase gene xenografted in Balb/c nu/nu mouse assessed as reduction in tumor volume at 9 mg/kg, ip administered every 2 days for seven times measured on day 14 by bioluminescent imaging analysis; format: functional, organism-based
In short: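 Male BALB/c nu/nu mice, 4-6 weeks old, carrying subcutaneous A549-luciferase xenografts in the right back. Dosing started when tumors reached 100-200 mm³ (day 0), five per group. Peptide was given at 9 mg/kg i.p. in 200 µL every other day for 7 doses; PBS served as control. Bioluminescent imaging on day 14; tumor size and body weight tracked. Tumors fixed in paraformaldehyde, paraffin-sectioned, TUNEL-stained.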

[15] = biological target: T1, Solute carrier family 2, facilitated glucose transporter member 1 (Homo sapiens); test: Binding affinity to GLUT1 in human A549 cells assessed as cytotoxicity by measuring cell viability at 12.5 uM measured after 2 hrs in presence of GLUT1 inhibitor STF-31 by CCK8 assay relative to control; format: cell-based; in short: as §1

Row | Drug uptake [7] | Stability [8] | SMILES | Activity [1] | Activity [2] | inhibition [3] | IC50 [4] [µM] | Ratio [5] | Activity [6] | Activity [9] | Activity [10] | Activity [11] [%] | Activity [12] [%] | Activity [13] | Activity [14] | Activity [15] [%]
1 | – | – | CC[C@H](C)[C@H](NC(=O)[C@H](Cc1ccccc1)NC(=O)[C@H](CCCNC(=N)N)NC(=O)[C@H](C)NC(=O)[C@@H](NC(=O)[C@H](CO)NC(=O)[C@H](CCCNC(=N)N)NC(=O)[C@H](CCSC)NC(=O)[C@H](C)NC(=O)[C@H](CCCNC(=N)N)NC(=O)[C@H](Cc1ccccc1)NC(=O)[C@H](Cc1c[nH]c2ccccc12)NC(=O)CNC(=O)[C@@H](N)CCCNC(=N)N)[C@@H](C)CC)C(=O)N[C@@H](C)C(=O)N[C@@H](CCCNC(=N)N)C(=O)N[C@@H](CCC(=O)O)C(=O)N[C@@H](CCCNC(=N)N)C(=O)N[C@@H](CC(C)C)C(=O)N[C@@H](CCCNC(=N)N)C(=O)N[C@@H](CCC(=O)O)C(=O)N[C@@H](Cc1cnc[nH]1)C(=O)N[C@@H](CC(C)C)C(=O)O (H-RGWFRAMRSIARFIARERLREHL-OH) | inactive | Active | – | – | – | – | – | – | – | – | – | – | –
2 | Not Active | Stable | CC[C@H](C)[C@H](NC(=O)[C@H](Cc1ccccc1)NC(=O)[C@H](CCCNC(=N)N)NC(=O)[C@H](C)NC(=O)[C@@H](NC(=O)[C@H](CO)NC(=O)[C@H](CCCNC(=N)N)NC(=O)[C@H](CCSC)NC(=O)[C@H](C)NC(=O)[C@H](CCCNC(=N)N)NC(=O)[C@H](Cc1ccccc1)NC(=O)[C@H](Cc1c[nH]c2ccccc12)NC(=O)CNC(=O)[C@H](CCCNC(=N)N)NC(=O)CCCC(=O)NCCCO[C@@H]1O[C@H](CO)[C@@H](O)[C@H](O)[C@H]1O)[C@@H](C)CC)C(=O)N[C@@H](C)C(=O)N[C@@H](CCCNC(=N)N)C(=O)N[C@@H](CCC(=O)O)C(=O)N[C@@H](CCCNC(=N)N)C(=O)N[C@@H](CC(C)C)C(=O)N[C@@H](CCCNC(=N)N)C(=O)N[C@@H](CCC(=O)O)C(=O)N[C@@H](Cc1cnc[nH]1)C(=O)N[C@@H](CC(C)C)C(=O)O ({NH(CH2)3O(βDGlc)-Glutaryl}-RGWFRAMRSIARFIARERLREHL-OH) | – | – | Active | 13.4 | 1.6 | Non-Toxic | Non-Toxic | Non-Toxic | 54 | 80 | Non-Toxic | Active | 40
